Assay results as given in ChEMBL document CHEMBL4041534, “Treatment of Sepsis Pathogenesis with High Mobility Group Box Protein 1-Regulating Anti-inflammatory Agents” (J Med Chem, 2017).
Changes are numbered by the printed parent chain. In brackets after ≈: the same amount, converted by molar mass. Activity calls are given as the source filed them. The calls are words filed in the database; no cut-off is given here.

What was measured:
[1] = target: T1, High mobility group protein B1 (Mus musculus) (UniProt P63158); experiment: Inhibition of HMGB1 translocation from nucleus to cytosol in LPS-stimulated mouse RAW264.7 cells assessed as inhibition of NO release at 10 uM measured after 24 hrs by Griess assay relative to control
T1 sequence (whole entry): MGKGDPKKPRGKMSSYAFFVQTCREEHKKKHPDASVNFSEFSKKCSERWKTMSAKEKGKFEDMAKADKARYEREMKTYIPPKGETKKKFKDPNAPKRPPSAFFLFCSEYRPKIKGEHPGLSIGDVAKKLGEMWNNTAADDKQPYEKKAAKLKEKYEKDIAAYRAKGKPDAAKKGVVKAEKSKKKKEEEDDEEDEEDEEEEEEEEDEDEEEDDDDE
Procedure, shortened: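 Raw264.7 cells, seeded 1 day earlier, were moved to serum-free DMEM and exposed to 100 ng/mL LPS with 10 μM compound for 24 h. Supernatant NO was measured with Griess reagent (sulfanilamide/N-(1-naphthyl)ethylenediamine/phosphoric acid) at room temperature, absorbance 548 nm. Inhibition was set against LPS+DMSO wells, blank-corrected, with four control wells. At least three independent experiments.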

[2] = Cytotoxicity against mouse RAW264.7 cells assessed as cell viability at 10 uM in presence of LPS measured after 24 hrs by WST assay relative to control; format: cell-based; details: read-out: Activity
Procedure, shortened: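 Raw264.7 cells, seeded 1 day earlier, were washed into serum-free DMEM and given 100 ng/mL LPS plus compound (10 μM) for 24 h. After the supernatant was removed, wells were refilled with 10% FBS DMEM and WST reagent was added for 20 min at 37 °C. Absorbance was read at 450 nm, and viability is relative to vehicle. At least three independent experiments.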

[3] = target: T1, High mobility group protein B1 (Mus musculus); experiment: Inhibition of HMGB1 translocation from nucleus to cytosol in LPS-stimulated mouse RAW264.7 cells assessed as inhibition of TNF-alpha production at 10 uM measured after 4 hrs by ELISA relative to control
Procedure, shortened: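 Raw264.7 cells in serum-free DMEM were treated with 100 ng/mL LPS and 10 μM compound (final). After 4 h, medium was diluted in 1% BSA/PBS and secreted TNF-α was quantified by ELISA against a standard curve of TNF-α protein. Inhibition is relative to control. At least three independent experiments.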

[4] = target: T1, High mobility group protein B1 (Mus musculus); experiment: Inhibition of HMGB1 nuclear translocation in LPS-stimulated mouse RAW264.7 cells at 20 uM pretreated for 1 hr followed by LPS-induction measured after 2 hrs by Hoechst 33342/TRITC staining based immunofluorescence microscopic method
Procedure, shortened: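 Raw264.7 cells on chambered coverglass were pretreated with 20 μM compound for 1 h, then given 500 ng/mL LPS for 2 h. Cells were fixed in 4% paraformaldehyde, permeabilized with methanol at −20 °C, blocked with 2% BSA, and stained with anti-HMGB1 plus TRITC secondary and Hoechst 33342. Imaged by deconvolution fluorescence microscopy. At least three independent experiments.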

[5] = target: T1, High mobility group protein B1 (Mus musculus); experiment: Inhibition of HMGB1 nuclear translocation in LPS-stimulated mouse RAW264.7 cells assessed as inhibition of IL-6 production at 10 uM pretreated for 1 hr followed by LPS-induction by Western blot analysis
Procedure, shortened: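 Raw264.7 cells were pretreated with 10 μM compound for 1 h, then given 100 ng/mL LPS. IL-6 released into the culture medium was detected by Western blot with ECL chemiluminescence, DMSO as control. At least three independent experiments.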

[6] = target: T2, High mobility group protein B1 (Homo sapiens) (UniProt P09429); experiment: Inhibition of ICM-BP binding to recombinant human HMGB1 assessed as reduction in Cy5-azide incorporation pretreated for 60 mins followed by ICM-BP addition for 20 mins and subsequent UV light irradiation for 5 mins by fluorescence assay
T2 sequence (whole entry): T1 sequence (whole entry) with D189E, E202D
Procedure, shortened: (§1)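 Purified HMGB1 (1 μg in water) was pretreated with competitor for 60 min, with DMSO held at 0.8% final. ICM-BP (5 μM) was then added for 20 min, followed by 365 nm UV for 5 min on ice. Cy5-azide was attached by click reaction, then samples were run on 12.5% SDS-PAGE and in-gel fluorescence scanned. Competitor was dosed in a graded series.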

[7] = target: MAP kinase p38 (Mus musculus) (UniProt P47811+O08911+Q9WUI1+Q9Z1B7); experiment: Inhibition of MAPK p38 phosphorylation at Thr180/Tyr182 resdiues in LPS-stimulated mouse RAW264.7 cells at 20 uM pretreated followed by LPS-induction by Western blot analysis
Procedure, shortened: (§2)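 Raw264.7 cells were pretreated with 20 μM compound, then stimulated with 100 ng/mL LPS, with DMSO as control. Lysates in RIPA buffer with protease and phosphatase inhibitors were normalized by BCA and run on SDS-PAGE/Western blot for phospho-p38, JNK and ERK, with GAPDH as loading control. Detection by ECL, and band intensities were quantified. At least three independent experiments.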

Mus musculus [8] = species on record: Mus musculus; experiment: Inhibition of JNK phosphorylation at Thr183/Tyr185 resdiues in LPS-stimulated mouse RAW264.7 cells at 20 uM pretreated followed by LPS-induction by Western blot analysis; procedure, shortened: as §2
Mus musculus [9] = species on record: Mus musculus; experiment: Inhibition of ERK phosphorylation in LPS-stimulated mouse RAW264.7 cells at 20 uM pretreated followed by LPS-induction by Western blot analysis; procedure, shortened: as §2
Mus musculus [10] = species on record: Mus musculus; experiment: Inhibition of NF-kappaB p65 nuclear translocation in LPS-stimulated mouse RAW264.7 cells at 20 uM pretreated followed by LPS-induction by Hoechst 33342/TRITC staining based immunofluorescence microscopic method
Procedure, shortened: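 NF-κB p65 immunofluorescence in Raw264.7 cells pretreated with 20 μM compound, then stimulated with 500 ng/mL LPS. Fixation was 4% paraformaldehyde, methanol permeabilization at −20 °C, and BSA blocking. Cells were stained with anti-p65 plus TRITC secondary and Hoechst 33342 nuclear stain, then imaged by deconvolution microscopy. At least three independent experiments.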

[11] = Equilibrium aqueous solubility of the compound by microsol method; format: physicochemical
Procedure, shortened: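 Equilibrium aqueous solubility by the μsol method. Mean ± SD, n = 3.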

[12] = Stability in mouse liver microsomes assessed as compound remaining preincubated for 5 mins followed by NADPH addition measured after 30 mins LC/MS/MS method; format: ADME, microsome; details: read-out: Stability
Procedure, shortened: (§3)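 Compounds were incubated with human or mouse liver microsomes in 100 mM potassium phosphate, pH 7.4, at 37 °C for 5 min. NADPH regenerating solution was added, and the reaction was stopped at 30 min with ice-cold acetonitrile containing imipramine internal standard. Percent remaining was measured by LC/MS/MS. Mean ± SD, n = 3.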

[13] = Stability in human liver microsomes assessed as compound remaining preincubated for 5 mins followed by NADPH addition measured after 30 mins LC/MS/MS method; format: ADME, microsome; details: read-out: Stability; procedure, shortened: as §3
Mus musculus [14] = experiment: Anti-inflammatory activity in C57BL/6(B6) mouse model of CLP-induced sepsis assessed as survival rate at 10 mg/kg, ip administered daily for 21 days starting from 1 hr prior to CLP-induction (reference value: 10 %); format: functional
Mus musculus [15] = experiment: Anti-inflammatory activity in C57BL/6(B6) mouse model of CLP-induced sepsis assessed as decrease in serum IL-6 level at 10 mg/kg, ip administered daily for 21 days starting from 1 hr prior to CLP-induction by ELISA; format: functional, organism-based
Procedure, shortened: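 Serum IL-6 measured by sandwich ELISA. Blood was taken from CLP-induced C57BL/6 mice 24 h after surgery. Plates coated with anti-IL-6 mAb overnight at 4 °C and blocked with 1% BSA/PBS; serum incubated overnight at 4 °C. Detection used biotinylated anti-IL-6 and streptavidin-HRP, TMB development and absorbance at 450 nm. Run in triplicate, three independent repeats.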

[16] = Half life in ICR mouse at 10 mg/kg, ip by LC/MS/MS method; format: ADME, organism-based; details: in vivo
Mus musculus [17] = experiment: Anti-inflammatory activity in C57BL/6(B6) mouse model of CLP-induced sepsis assessed as increase in survival rate at 10 mg/kg, ip administered daily for 9 days starting from 1 hr prior to CLP-induction; format: functional, organism-based
Procedure, shortened: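 C57BL/6 mice from a specific pathogen-free facility underwent CLP. The cecum was ligated below the ileocecal valve 5.0 mm from the tip, punctured once with a 20-gauge needle and a little stool extruded, then the abdomen was closed. Mice received 10 mg/kg ip daily for 9 days and survival was followed against vehicle-treated mice.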

Mus musculus [18] = experiment: Anti-inflammatory activity in C57BL/6(B6) mouse model of CLP-induced sepsis assessed as decrease in serum IL-6 level at 10 mg/kg, ip administered daily for 9 days starting from 1 hr prior to CLP-induction by ELISA; format: functional, organism-based
[19] = target: T2, High mobility group protein B1 (Homo sapiens); experiment: Inhibition of ICM-BP binding to recombinant human HMGB1 assessed as reduction in Cy5-azide incorporation at 1 to 20 uM pretreated for 60 mins followed by ICM-BP addition for 20 mins and subsequent UV light irradiation for 5 mins by fluorescence assay; procedure, shortened: as §1

Row | SMILES | inhibition [1] [%] | viability at 24 h, 10 µM [2] [%] | inhibition [3] [%] | inhibition [4] | inhibition [5] | inhibition [6] | inhibition [7] | inhibition (Mus musculus [8]) | inhibition (Mus musculus [9]) | inhibition (Mus musculus [10]) | solubility thermodynamic [11] [µg/mL] | remaining at 0.5 h [12] [%] | remaining at 0.5 h [13] [%] | survival at 10 mg/kg (Mus musculus [14]) [%] | Activity (Mus musculus [15]) | half-life [16] [h] | Activity (Mus musculus [17]) | Activity (Mus musculus [18]) | inhibition [19]
1 | CC(=O)c1ccc(-n2c(=O)n3n(c2=O)C2C(=CC3)C(C)(C)Oc3cc(O)ccc32)cc1 (stereo unspecified) | 93 | 111 | 68 | Active | Active | Dose-dependent effect | Active | Active | Active | Active | 162 (≈ 387 µM) | 2.46 | 30.2 | 74 | Active |  |  |  | 
2 | COc1cc(OC)cc(-n2c(=O)n3n(c2=O)C2C(=CC3)C(C)(C)Oc3cc(O)ccc32)c1 (stereo unspecified) | 94 | 121 | 60 | Active | Active | Dose-dependent effect | Active | Active | Active | Active | 65.1 (≈ 149 µM) | 20.2 | 41.2 | 56 | Active | 5 |  |  | 
3 | CC1(C)Oc2cc(O)ccc2C2C1=CCn1c(=O)n(-c3ccccc3)c(=O)n12 (stereo unspecified) | 87 | 105 | 43 | Active | Active | Dose-dependent effect | Active | Active | Active | Active | 23.5 (≈ 62.3 µM) | 0.41 | 0.82 | 45 | Active |  | Active | Active | 
4 | Cn1c(=O)n2n(c1=O)C1C(=CC2)C(C)(C)Oc2cc(O)ccc21 (stereo unspecified) | 45 | 114 |  |  |  |  |  |  |  |  |  |  |  |  |  |  |  |  | inactive
